Bioassay records (PubChem)
Only some compounds are listed: those with a hit (about 2.2% of all), similar ones and a draw of the others.
NR2E3 ag-1 – agonists of human nuclear receptor NR2E3; GST-NR2E3/biotin-RetCOR TR-FRET, 1536-well; inhibition of corepressor binding, % at 4.78 µM; 0.12% of 320,000 active; AID 2300;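 active = percent inhibition above the cutoff of mean plus 3 SD of all tested compounds, set per screening campaign, cut at about 20% in these data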;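 note: 0% = DMSO wells and 100% = biotin wells as full block of FRET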
Target sequence (Q9Y5X4 whole entry, looked up): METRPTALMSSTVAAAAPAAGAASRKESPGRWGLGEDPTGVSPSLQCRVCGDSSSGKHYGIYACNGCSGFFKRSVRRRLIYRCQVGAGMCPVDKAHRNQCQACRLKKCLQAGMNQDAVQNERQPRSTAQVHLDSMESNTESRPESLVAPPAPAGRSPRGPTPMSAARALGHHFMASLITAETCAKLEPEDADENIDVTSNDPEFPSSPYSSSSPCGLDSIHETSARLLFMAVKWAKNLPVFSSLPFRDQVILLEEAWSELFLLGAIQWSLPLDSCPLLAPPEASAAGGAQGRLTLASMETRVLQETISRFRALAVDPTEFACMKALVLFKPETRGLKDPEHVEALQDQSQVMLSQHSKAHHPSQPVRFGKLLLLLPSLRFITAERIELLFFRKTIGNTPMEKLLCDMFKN
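system = GST-tagged NR2E3 plus biotinylated RetCOR corepressor | input = 1.35 nM GST-NR2E3 | also added = 7 nM biotin-RetCOR | schedule = 5 h incubation at 4 °C | measured by = TR-FRET with europium anti-GST and streptavidin-D2, 340 nm excitation | read-out = percent loss of FRET ratio relative to control wells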
NR2E3 ag-2 – agonists of human NR2E3 nuclear receptor; AID 602229; CHO-S Gal4-NCOR/VP16-NR2E3 two-hybrid, luciferase; 0.35% of 360,000 active; inhibition of corepressor binding, % at 3.98 µM;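 active = inhibition above the mean of all tested compounds plus 3 SD, cut at about 70% in these data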;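 note: 0% = DMSO with NR2E3 transfected cells and 100% = cells lacking NR2E3 construct; higher means lower luciferase signal from less NR2E3 corepressor binding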
GalR3 antagonist – human GalR3 antagonism. O60755. inhibition, % at 3 µM. AID 651719. 0.44% of 360,000 active. HEK293 GalR3-CNG cAMP membrane potential fluorescence; galR3 body fused to GalR1 C-terminus;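 active = inhibition above the screen-wide average plus 3 SD, cut at about 13% in these data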;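 note: forskolin and galanin both at EC90 stimulate the cells; cAMP rise reported by CNG channel membrane potential dye signal; 0% = forskolin plus galanin with DMSO and 100% = forskolin alone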
Target sequence (O60755 1-299 limits assumed): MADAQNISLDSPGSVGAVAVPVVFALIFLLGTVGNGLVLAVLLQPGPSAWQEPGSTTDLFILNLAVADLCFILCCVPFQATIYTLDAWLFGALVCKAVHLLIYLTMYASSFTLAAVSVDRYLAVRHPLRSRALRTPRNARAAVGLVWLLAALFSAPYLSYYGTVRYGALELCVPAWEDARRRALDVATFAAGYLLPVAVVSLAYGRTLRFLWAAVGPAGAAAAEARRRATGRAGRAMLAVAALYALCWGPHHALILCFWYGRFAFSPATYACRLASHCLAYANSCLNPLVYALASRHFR
V-ATPase pH – regulators of yeast V-ATPase proton transport. S. cerevisiae, pHLuorin cytosolic pH fluorescence. response, % at 10 µM. 0.37% of 350,000 active; in the data active = response mostly above about 7.3%, no sharp cut-off; inactive = mostly below about 5.4%; note: actives read high
FXN GAA850 act – frataxin GAA850 promoter activation; HEK293 lucGAA850 FXN promoter luciferase reporter, 24 h; percent of 10 µM SAHA response; activation, % at 6 µM; 0.56% of 360,000 active; AID 540364;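 active = activation above the average of all compounds screened plus 3 SD, cutoff fixed separately per campaign, cut at about 7.5% in these data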;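 note: 0% = DMSO wells and 100% = 10 µM SAHA wells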
Env fusion inh – blocks HIV Env-driven cell-cell fusion; HeLa-JRFL Env/CEM21 cell fusion, luciferase; inhibition, % at 12.3 µM; 1.1% of 360,000 active;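 active = mean replicate inhibition score of at least 50 and every replicate individually at or above 50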;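 note: 0% = plate neutral controls and 100% = maraviroc near 300 nM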
GAA30 FXN cntr – GAA30 FXN promoter activation counter-screen. AID 588350. HEK293 lucGAA30 FXN promoter luciferase, 24 h; DMSO = 0%, 5 µM ipriflavone = 100%. 66% of 1,900 active. activation, % at 6 µM. shares compounds with FXN GAA850 act;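 active = mean activation above the mean of solvent-only control wells plus 3 SD, cut at about 22% in these data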;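 note: counterscreen of GAA850 promoter hits where activity marks nonselective or luminescence artifacts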
GAA850 confirm – GAA850 FXN promoter activation confirmation. HEK293 lucGAA850 FXN promoter luciferase reporter, 24 h; 100% = activation by SAHA. activation, % at 6 µM. shares compounds with FXN GAA850 act. 86% of 1,900 active;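 active = mean activation above a set limit taken from the primary screen, cut at about 8% in these data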;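 note: 0% = DMSO wells and 100% = 10 µM SAHA wells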
NR2E3 ag conf – NR2E3 agonism confirmed in two-hybrid assay; shares compounds with NR2E3 ag-2; 51% of 2,300 active; AID 624378; CHO-S mammalian two-hybrid NR2E3-NCOR, luciferase luminescence; inhibition, % at 3.98 µM;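 active = average inhibition above a cutoff equal to the mean inhibition of all tested compounds plus one SD, cut at about 70% in these data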;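 note: 0% = DMSO in NR2E3 cells and 100% = DMSO in cells lacking NR2E3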
GAL4-VP16 luc – reduces GAL4-VP16 reporter signal in NR2E3 counterscreen. shares compounds with NR2E3 ag-2. CHO-S GAL4-VP16 luciferase reporter, luminescence. inhibition, % at 3.98 µM. 29% of 2,300 active;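 active = mean inhibition above a cutoff equal to the average over all tested compounds plus one standard deviation, cut at about 70% in these data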;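 note: luciferase from a UAS reporter driven by GAL4-VP16 transactivation; 0% = DMSO with VP16-transfected cells and 100% = DMSO with cells lacking VP16; higher means less reporter light so more repression of VP16 activity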
GalR3 conf – GalR3 (human) antagonism, confirmation | shares compounds with GalR3 antagonist | 59% of 1,600 active | inhibition, % at 3 µM | HEK293 GalR3 CNG cAMP biosensor, membrane potential fluorescence; galR3 fused to GalR1 carboxy tail; challenged with forskolin and galanin at EC90;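 active = inhibition above the primary screen's cutoff, the mean inhibition of all screened compounds plus 3 SD, cut at about 13% in these data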;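 note: 0% = forskolin plus galanin and 100% = forskolin alone with DMSO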
HEK-CNG parental – parental cell agonism counter-screen for GalR3 antagonists | shares compounds with GalR3 antagonist | HEK293-CNG parental cells, cAMP membrane potential fluorescence; normalised: DMSO wells 0%, forskolin wells 100% | activation, % at 3 µM | 10% of 1,600 active; in the data active = activation above about 1.3%
* hit, by the source's call; · = not tested or not shown; [ ] = remark or other dose.

SMILES	NR2E3 ag-1	NR2E3 ag-2	GalR3 antagonist	V-ATPase pH	FXN GAA850 act	Env fusion inh	GAA30 FXN cntr	GAA850 confirm	GalR3 conf	HEK-CNG parental	others
COc1ccc(/C=C2\SC(=N)N(c3ccc(F)cc3)C2=O)cc1OC	2.9	-35.2	18.5*	-6.5	8.3*	-16.3	17.7	14.8*	16.7*	0.9
COc1cc2c(cc1OC)-c1cc(NC3CCCCC3)nc(=O)n1CC2	-2.7	3.2	43.5*	3.2	10.3*	·	21.7	11.2*	33.4*	0.3
O=C(CNc1cccc(S(=O)(=O)N2CCOCC2)c1)Nc1ccc(C(F)(F)F)cc1	-2.2	49.7	-2.2	-0.1	-1.5	·	·	·	·	·	NR2E3 ag conf=10.5;GAL4-VP16 luc=25.2
COc1ccc(-c2cc(C(F)(F)F)nc(S(=O)(=O)CCCC(=O)Nc3cc(C)on3)n2)cc1OC	·	-29.1	17.6*	0.8	10.3*	8.8	57.9*	82.6*	18.5*	1.2
O=C(C=C=Nc1ccccc1)C(=O)N=C=Cc1ccccc1	-0.6	-8.6	17.8*	-1.4	8.7*	-12.6	27.1*	29.2*	9.9	0.4
CCOc1ccc(C2C(C(=O)c3ccc(C)o3)=C(O)C(=O)N2c2nc(C)c(C(=O)OC)s2)cc1 (stereo not given)	8.3	-54.6	13.2*	-4.1	7.6*	4.9	33.5*	18.1*	15.2*	0.1
O=c1c(Cl)c(NCCCO)cnn1-c1nc2ccccc2[nH]1	-3.9	-62.6	14.8*	-10.5	29.3*	·	61.1*	54.5*	4.4	0.2
COCc1ccc(C(=O)NC2CCCc3c2cnn3-c2cc(C)cc(C)c2)s1 (stereo not given)	·	60.1	-7.1	1.6	1.9	1.1	·	·	·	·	NR2E3 ag conf=48.9;GAL4-VP16 luc=55.3
CO[C@H]1CN(C)C(=O)c2ccc(NC(=O)Nc3ccccc3F)cc2OC[C@@H](C)N(CC2CC2)C[C@H]1C	·	·	·	·	·	3.5[16.7 µM]	·	·	·	·
O=C(C[C@@H]1C[C@H]2c3cc(NC(=O)C4CCOCC4)ccc3O[C@H]2[C@H](CO)O1)NCC(F)(F)F	·	·	·	·	·	-6.0[16.7 µM]	·	·	·	·
N#Cc1c(N)nc(SCc2ccncc2)c(C#N)c1-c1cccs1	-1.9	4.5	75.3*	1.2	9.9*	5.8	-8.2	6.1	91.0*	0.7
Cc1ccc(S(=O)(=O)Nc2cccc3c2O[C@@H](CN(C)C(=O)Nc2c(C)noc2C)[C@@H](C)CN([C@H](C)CO)C3=O)cc1	·	·	·	·	·	-9.9[16.7 µM]	·	·	·	·
COc1ccc(CNC(=O)CCC(=O)c2ccc(F)cc2)cc1OC	·	19.4	-3.6	-2.9	1.4	-77.3	·	·	·	·
N#CCSc1nc(N)c(C#N)c(C2CCCCC2)c1C#N	-0.3	15.8	72.1*	-1.7	10.7*	·	14.5	18.9*	88.1*	-0.3
COc1ccc(C2=Nn3c(nnc3C3CCCCC3)SC2)cc1OC	-1.3	35.2	48.6*	-2.3	13.1*	-15.2	13.8	13.2*	47.7*	1.0
CC1=NNC(=O)/C1=C\c1cn(-c2ccccc2)nc1-c1ccccc1	3.7	-3.5	48.2*	0.4	8.0*	-58.7	-47.6	14.8*	55.0*	0.0
CC(C)(C)c1ccc(C(=O)N2CCC2(C)C(=O)Nc2cccc(C#N)c2)cc1 (stereo not given)	·	51.9	-4.0	·	-2.5	-4.6	·	·	·	·	NR2E3 ag conf=4.1;GAL4-VP16 luc=33.0
COc1cc(C(=O)NCCOc2cc(C)ccc2C(C)C)cc(OC)c1OC	0.8	56.0	-8.5	0.4	-0.7	7.7	·	·	·	·	NR2E3 ag conf=37.6;GAL4-VP16 luc=31.2
COc1cc(C(=O)O[C@H]2CC(C)=CC[C@@]3(C)CC[C@@](O)(C(C)C)[C@H]23)ccc1O	-0.7	-6.4	25.8*	-2.9	16.2*	88.2*	28.6*	8.1*	21.3*	0.1
COc1ccc(C(=O)c2sc(Nc3ccccc3)nc2N)cc1OC	-2.1	102.1*	3.1	-2.5	9.2*	-18.3	-19.6	37.8*	·	·	NR2E3 ag conf=80.4*;GAL4-VP16 luc=61.5
Cc1ccc(-n2sc3cc(F)ccc3c2=O)c(C)c1	·	53.8	-5.3	0.7	-2.6	60.8	·	·	·	·	NR2E3 ag conf=-1.8;GAL4-VP16 luc=-2.4
Cc1cc(C)n2nc(-c3sccc3-n3cccc3)cc2n1	0.9	-12.8	-1.5	-0.1	0.3	·	·	·	·	·
COc1ccc(-c2nn3c(C4CCCCC4)nnc3s2)cc1OC	8.0	14.8	17.2*	-3.9	12.5*	11.5	12.9	9.7*	23.8*	1.0
CCCCC1(CO)C(=O)N(c2ccccc2)N(c2ccccc2)C1=O	0.5	-4.0	-3.6	-0.6	1.2	-0.5	·	·	·	·
COc1ccc(OC)c2sc(N3CCN(c4ccccc4)CC3)nc12	-0.1	-9.0	15.2*	-7.1	8.8*	1.3	39.2*	17.3*	11.4	-0.6
SMILES	NR2E3 ag-1	NR2E3 ag-2	GalR3 antagonist	V-ATPase pH	FXN GAA850 act	Env fusion inh	GAA30 FXN cntr	GAA850 confirm	GalR3 conf	HEK-CNG parental	others
O=C(O)C1C2C=CC(C2)C1C(=O)Nc1ccc2c(c1)OCCO2 (stereo not given)	0.1	62.6	·	3.2	-13.7	·	·	·	·	·	NR2E3 ag conf=22.0;GAL4-VP16 luc=-2.8
COc1cc2c(cc1OC)-c1cc(NC3CCCCCCC3)nc(=O)n1CC2	1.9	15.9	47.1*	-72.1	8.1*	·	14.8	12.8*	57.4*	1.4*
Cc1ccccc1NC(=O)CSc1nc(N)c(C#N)c(-c2cccs2)c1C#N	18.4	16.3	-1.3	1.4	-2.2	·	·	·	·	·
COCC#Cc1ccc2c(c1)O[C@H](CN(C)Cc1ccc3c(c1)OCO3)[C@H](C)CN([C@@H](C)CO)S2(=O)=O	·	·	·	·	·	17.3[16.7 µM]	·	·	·	·
CCN(CC)CCCNc1oc(-c2ccc(OC)c(OC)c2)nc1C#N	-2.2	-9.0	-1.5	3.8	-2.1	·	·	·	·	·
C[C@@H]1CN([C@H](C)CO)C(=O)Cc2cc(NC(=O)Cc3ccccc3)ccc2O[C@@H]1CN(C)S(C)(=O)=O	·	·	·	·	·	-23.7[16.7 µM]	·	·	·	·
